Bioassay records from PubChem.
SENP6 block – SENP6 protease inhibition | Recombinant SENP6 catalytic domain, aminoluciferin luminescence | inhibition, % at 10 µM | 330,000 compounds, 1.8% hits | AID 2599;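 active = inhibition above about 50% at the single tested dose, limit read from the data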;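 also: plate controls were DMSO wells with enzyme for no effect and DMSO wells lacking enzyme for full effect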
SENP8 block-1 – SENP8 (human) protease inhibition | Q96LD8 | recombinant SENP8, Nedd8 substrate fluorescence | inhibition, % at 20 µM | 360,000 compounds, 0.64% hits; in the data active = inhibition mostly above about 40%, no sharp cut-off; inactive = mostly below about 27%
Apaf1 inhib – human Apaf-1 inhibition | O14727 | reconstituted apoptosome caspase-3 activity, DEVD-Rh110 fluorescence | inhibition, % at 20 µM | 330,000 compounds, 0.71% hits | AID 489030; active = inhibition of at least 40% at 20 µM;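 also: plate controls were DMSO wells for no effect and DEVD-CHO caspase inhibitor wells for full effect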
Target sequence (O14727 whole entry, looked up): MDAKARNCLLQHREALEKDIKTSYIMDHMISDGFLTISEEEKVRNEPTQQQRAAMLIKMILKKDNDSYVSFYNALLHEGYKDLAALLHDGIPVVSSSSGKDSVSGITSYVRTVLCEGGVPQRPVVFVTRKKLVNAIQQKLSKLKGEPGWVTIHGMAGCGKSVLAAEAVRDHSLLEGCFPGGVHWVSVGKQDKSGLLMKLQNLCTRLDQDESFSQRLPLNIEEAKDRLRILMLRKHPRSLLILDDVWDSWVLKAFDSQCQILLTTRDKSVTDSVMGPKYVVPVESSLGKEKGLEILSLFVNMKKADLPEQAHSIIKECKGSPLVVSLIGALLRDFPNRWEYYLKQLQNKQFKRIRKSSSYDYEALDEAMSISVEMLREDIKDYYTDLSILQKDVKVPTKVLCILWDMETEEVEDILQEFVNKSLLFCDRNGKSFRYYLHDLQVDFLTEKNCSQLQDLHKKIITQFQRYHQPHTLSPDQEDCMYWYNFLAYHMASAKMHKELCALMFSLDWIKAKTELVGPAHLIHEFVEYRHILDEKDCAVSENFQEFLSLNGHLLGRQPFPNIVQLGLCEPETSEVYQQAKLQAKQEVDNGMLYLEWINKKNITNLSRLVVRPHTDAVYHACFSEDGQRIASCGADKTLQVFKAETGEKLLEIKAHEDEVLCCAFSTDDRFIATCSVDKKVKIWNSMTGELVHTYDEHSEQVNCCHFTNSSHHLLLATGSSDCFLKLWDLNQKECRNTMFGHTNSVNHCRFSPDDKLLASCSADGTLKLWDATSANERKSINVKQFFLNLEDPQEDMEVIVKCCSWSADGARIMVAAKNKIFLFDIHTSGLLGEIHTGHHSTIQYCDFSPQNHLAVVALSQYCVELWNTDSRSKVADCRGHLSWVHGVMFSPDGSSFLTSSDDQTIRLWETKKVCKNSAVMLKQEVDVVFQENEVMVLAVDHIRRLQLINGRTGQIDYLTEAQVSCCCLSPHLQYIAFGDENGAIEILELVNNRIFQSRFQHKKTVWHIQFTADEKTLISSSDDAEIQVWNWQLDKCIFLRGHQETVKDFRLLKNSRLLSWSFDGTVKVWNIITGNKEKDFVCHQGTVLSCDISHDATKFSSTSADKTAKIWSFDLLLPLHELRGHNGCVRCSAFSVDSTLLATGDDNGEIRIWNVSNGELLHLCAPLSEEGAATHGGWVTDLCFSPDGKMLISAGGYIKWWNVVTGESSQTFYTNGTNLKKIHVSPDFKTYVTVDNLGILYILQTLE
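Assay system – apoptosome proteins · Medium – Hepes buffer, pH 7.5 · Also added – cytochrome c with DEVD-Rh110 · Timing – 30 min compound preincubation, 50 min activation, room temperature · Detection – Rh110 fluorescence, excitation 480 nm, emission 540 nm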
SENP7 block – inhibitors of human SENP7 protease; recombinant SENP7, Z-RLRGG-aminoluciferin luminescence, 40 min; AID 434973; 330,000 compounds, 1.5% hits; Q9BQF6; inhibition, % at 5 µM;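 active = inhibition above about 50% at the single test dose, limit read from the data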;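 also: plate controls were DMSO with enzyme for no effect and no enzyme buffer wells for full effect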
SENP8 block-2 – inhibitors of human SENP8 protease. inhibition, % at 10 µM. AID 2540. 330,000 compounds, 1.2% hits. purified SENP8, Z-RLRGG-aminoluciferin cleavage, luminescence; in the data active = inhibition above about 50%
SENP1 inh – inhibitors of human SENP1 SUMO protease catalytic domain | Q9P0U3 | recombinant SENP1 catalytic domain, CyPet-SUMO1-YPet FRET cleavage | inhibition, % at 10 µM | 360,000 compounds, 0.21% hits | AID 624204;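 active = inhibition at least 30% at 10 µM, raw YFP signal under a set limit, fluorescence ratio 0.5 to 1.5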;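 also: 0% = enzyme with DMSO and 100% = no enzyme wells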
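Material: hSENP1 catalytic domain, recombinant; medium: Tris pH 8 with BME, BSA, NP40 and catalase; compound: single concentration of 10 µM compound, 0.5% DMSO final; technique: FRET read of cyan and yellow fluorescence; timing: 50 min enzyme reaction, room temperature, light-protected; reagent: SFCypet-SUMO1-SFYpet substrate at 25 nM; control set: no-enzyme low, enzyme-DMSO high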
SENP8 confirm – human SENP8 inhibition, confirmed; Recombinant SENP8, Z-RLRGG-aminoluciferin luminescence, 60 min; shares compounds with SENP7 block; inhibition, % at 12.5 µM; 6,200 compounds, 40% hits;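 active = mean inhibition across replicates above about 50%, limit read from the data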
SENP6 conf – confirmation of human SENP6 protease inhibitors; shares compounds with SENP7 block; 6,200 compounds, 58% hits; recombinant SENP6, Z-RLRGG-aminoluciferin luminescence; inhibition, % at 12.5 µM
SENP7 conf – confirmation of human SENP7 protease inhibitors | 6,200 compounds, 69% hits | inhibition, % at 12.5 µM | shares compounds with SENP7 block | recombinant SENP7, Z-RLRGG-aminoluciferin luminescence, 40 min
Casp3 select – selectivity test for SENP inhibitors: human caspase-3 inhibition; 6,200 compounds, 60% hits; shares compounds with SENP7 block; purified caspase-3, Z-DEVD-aminoluciferin luminescence, 60 min; AID 488918; inhibition, % at 12.5 µM;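 active = mean inhibition above about 50%, limit read from the data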;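 also: plate controls were enzyme with DMSO for no effect and wells without caspase-3 for full effect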
SENP luc ctr – luminescence interference (SENP counter-screen). AID 488919. Pre-incubated SENP8/Z-RLRGG-aminoluciferin, luciferase luminescence interference. 6,200 compounds, 39% hits. shares compounds with SENP7 block. inhibition, % at 12.5 µM;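 active = mean inhibition above about 50% when retested at one dose, limit read from the data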;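 also: plate controls were DMSO wells with completed reaction for no effect and substrate without enzyme for full effect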
* marks the source's active call; other numbers are inactive results. Rows were chosen to be rich in hits. Some 2.9% of all compounds tested hit in one or more screens of this group.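 The calls were made as follows, unless noted: active = mean inhibition above about 50% in the one-dose retest (limit read from the data); inactive = the rest.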

Results for Cc1ccc(S(=O)(=O)N[C@H](C(=O)OCC(=O)NC(=O)c2cccn2C)C(C)C)cc1 ?
SENP8 block-1: 0; SENP1 inh: -4

Results for CN(C)c1ccc(/C=N/NC(=O)c2cnc3ccccc3c2)cc1 ?
SENP6 block: 2; SENP8 block-1: 7; Apaf1 inhib: 1; SENP7 block: 2; SENP8 block-2: 0; SENP1 inh: -19

How did CN(C)c1ccc(/C=N/NC(=O)c2ccccn2)cc1 do in these assays?
SENP6 block: 80*; SENP8 block-1: -121; Apaf1 inhib: -12; SENP7 block: 91*; SENP8 block-2: 76*; SENP1 inh: 12; SENP8 confirm: 10; SENP6 conf: 85*; SENP7 conf: 98*; Casp3 select: 95*; SENP luc ctr: 66*

How did CN1CN(C)C(c2ccncc2)=C1c1ccncc1 do in these assays?
SENP6 block: 0; SENP8 block-1: 17; Apaf1 inhib: 4; SENP7 block: 2; SENP8 block-2: -3; SENP1 inh: 3

How did CCc1ccc(C(=O)Nc2nc3ccccc3[nH]2)cc1 do in these assays?
SENP6 block: 96*; SENP8 block-1: 2; Apaf1 inhib: 15; SENP7 block: 97*; SENP8 block-2: 94*; SENP1 inh: 2; SENP8 confirm: 56*; SENP6 conf: 76*; SENP7 conf: 86*; Casp3 select: 84*; SENP luc ctr: 12

Results for CC(/C=N/NC(=O)c1cccs1)=C\c1ccccc1 ?
SENP6 block: 3; SENP8 block-1: -38; Apaf1 inhib: 18; SENP7 block: 77*; SENP8 block-2: 71*; SENP1 inh: -1; SENP8 confirm: 13; SENP6 conf: 81*; SENP7 conf: 93*; Casp3 select: 63*; SENP luc ctr: 20

Results for OC(c1ccc(F)cc1)c1nc(-c2cncnc2)cs1 (stereo unspecified) ?
SENP8 block-1: 7; SENP1 inh: 0

Results for CN(C(=O)C1CCCN1S(=O)(=O)c1ccc(Cl)cc1)c1ccccc1 (stereo unspecified) ?
SENP6 block: -7; SENP8 block-1: 2; Apaf1 inhib: -3; SENP7 block: 0; SENP8 block-2: -1; SENP1 inh: 1

How did COc1ccc(/C=N/NC(=O)c2ccoc2C)cc1O do in these assays?
SENP6 block: 76*; SENP8 block-1: -29; Apaf1 inhib: -2; SENP7 block: 67*; SENP8 block-2: -5; SENP1 inh: 0; SENP8 confirm: 68*; SENP6 conf: 67*; SENP7 conf: 89*; Casp3 select: 90*; SENP luc ctr: 73*

How did CN(C)c1ccc(/C=N/NC(=O)c2ccnn2C)cc1 do in these assays?
SENP6 block: 95*; SENP8 block-1: -252; Apaf1 inhib: 4; SENP7 block: 98*; SENP8 block-2: 91*; SENP1 inh: 1; SENP8 confirm: 90*; SENP6 conf: 90*; SENP7 conf: 98*; Casp3 select: 95*; SENP luc ctr: 88*

Results for Cc1cccc(Nc2nc(-c3ccc(O)c(O)c3)cs2)n1 ?
SENP6 block: 65*; SENP8 block-1: 13; Apaf1 inhib: 12; SENP7 block: -14; SENP8 block-2: 38; SENP1 inh: -1; SENP8 confirm: 47; SENP6 conf: 49; SENP7 conf: 71*; Casp3 select: 13; SENP luc ctr: 67*
